{"source": "ChEMBL document CHEMBL5661979", "about": "“Pharmacological inhibition of BMK1 suppresses tumor growth through promyelocytic leukemia protein” (Cancer Cell, 2010)", "key": {"[1]": {"molecular_target": "Ephrin type-A receptor 2 (Homo sapiens, UniProt P29317)", "assay": "Inhibition of EphA2 in human HeLa cells lysate pre incubated for 15 mins followed by ATP acyl phosphate probe addition and measured after 10 mins by LC-MS/MS analysis", "assay_type": "subcellular"}, "[2]": {"molecular_target": "Ephrin type-B receptor 4 (Homo sapiens, UniProt P54760)", "assay": "Inhibition of EphB4 in human HeLa cells lysate pre incubated for 15 mins followed by ATP acyl phosphate probe addition and measured after 10 mins by LC-MS/MS analysis", "assay_type": "subcellular"}, "[3]": {"assay": "Inhibition of MAP3K5/MAP3K6/MAP3K15 in human HeLa cells lysate pre incubated for 15 mins followed by ATP acyl phosphate probe addition and measured after 10 mins by LC-MS/MS analysis", "assay_type": "subcellular"}, "[4]": {"molecular_target": "Serine/threonine-protein kinase 24 (Homo sapiens, UniProt Q9Y6E0)", "sequence (Q9Y6E0 whole entry)": "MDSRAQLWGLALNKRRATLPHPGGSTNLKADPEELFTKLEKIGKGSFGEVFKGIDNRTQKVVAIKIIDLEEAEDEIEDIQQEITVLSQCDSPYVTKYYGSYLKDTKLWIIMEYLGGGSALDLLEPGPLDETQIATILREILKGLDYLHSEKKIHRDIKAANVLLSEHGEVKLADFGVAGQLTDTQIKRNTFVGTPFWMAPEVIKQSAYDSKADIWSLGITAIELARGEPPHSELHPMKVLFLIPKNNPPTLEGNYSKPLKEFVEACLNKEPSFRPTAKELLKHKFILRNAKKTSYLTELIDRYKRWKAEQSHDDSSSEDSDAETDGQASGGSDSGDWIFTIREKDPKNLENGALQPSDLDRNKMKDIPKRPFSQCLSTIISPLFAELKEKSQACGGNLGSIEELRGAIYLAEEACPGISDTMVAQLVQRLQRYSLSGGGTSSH", "assay": "Inhibition of MST3 in human HeLa cells lysate pre incubated for 15 mins followed by ATP acyl phosphate probe addition and measured after 10 mins by LC-MS/MS analysis", "assay_type": "subcellular"}, "[5]": {"molecular_target": "Rho-associated protein kinase (Homo sapiens, UniProt O75116+Q13464)", "assay": "Inhibition of ROCK1/2 in human HeLa cells lysate pre incubated for 15 mins followed by ATP acyl phosphate probe addition and measured after 10 mins by LC-MS/MS analysis", "assay_type": "subcellular"}, "[6]": {"molecular_target": "Serine/threonine-protein kinase 4 (Homo sapiens, UniProt Q13043)", "sequence (Q13043 whole entry)": "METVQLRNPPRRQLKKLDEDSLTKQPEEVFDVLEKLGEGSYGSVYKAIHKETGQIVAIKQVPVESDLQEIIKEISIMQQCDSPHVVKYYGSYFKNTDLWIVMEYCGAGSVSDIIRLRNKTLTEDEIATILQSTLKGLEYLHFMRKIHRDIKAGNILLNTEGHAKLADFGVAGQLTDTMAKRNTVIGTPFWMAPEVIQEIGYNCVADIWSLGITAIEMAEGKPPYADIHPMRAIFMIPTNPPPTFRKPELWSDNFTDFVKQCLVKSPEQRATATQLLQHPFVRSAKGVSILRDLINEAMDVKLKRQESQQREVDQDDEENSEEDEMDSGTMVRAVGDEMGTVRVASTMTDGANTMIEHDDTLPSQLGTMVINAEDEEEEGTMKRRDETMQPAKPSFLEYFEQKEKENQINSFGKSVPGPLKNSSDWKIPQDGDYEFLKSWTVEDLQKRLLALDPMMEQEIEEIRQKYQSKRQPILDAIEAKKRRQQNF", "assay": "Inhibition of MST1 in human HeLa cells lysate pre incubated for 15 mins followed by ADP acyl phosphate probe addition and measured after 10 mins by LC-MS/MS analysis", "assay_type": "subcellular"}, "[7]": {"molecular_target": "Serine/threonine-protein kinase 38-like (Homo sapiens, UniProt Q9Y2H1)", "sequence (Q9Y2H1 2-464 limits assumed)": "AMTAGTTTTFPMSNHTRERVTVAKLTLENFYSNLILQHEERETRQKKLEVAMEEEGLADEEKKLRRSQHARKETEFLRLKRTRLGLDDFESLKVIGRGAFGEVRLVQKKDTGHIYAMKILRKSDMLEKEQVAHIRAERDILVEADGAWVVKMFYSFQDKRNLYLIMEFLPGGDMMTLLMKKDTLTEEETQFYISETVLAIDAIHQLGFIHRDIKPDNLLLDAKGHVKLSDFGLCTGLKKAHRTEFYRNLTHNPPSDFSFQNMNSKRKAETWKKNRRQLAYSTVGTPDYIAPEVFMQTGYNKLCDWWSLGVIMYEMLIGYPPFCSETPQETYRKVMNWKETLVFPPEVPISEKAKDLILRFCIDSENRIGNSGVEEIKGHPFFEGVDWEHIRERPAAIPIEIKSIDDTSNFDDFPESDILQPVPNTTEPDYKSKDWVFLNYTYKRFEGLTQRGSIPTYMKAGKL", "assay": "Inhibition of NDR2 in human HeLa cells lysate at 50 uM pre incubated for 15 mins followed by ADP acyl phosphate probe addition and measured after 10 mins by LC-MS/MS analysis relative to control", "assay_type": "subcellular", "settings": "time 25.0 min"}, "[8]": {"molecular_target": "T1, Serine/threonine-protein kinase tousled-like 1 (Homo sapiens) (UniProt Q9UKI8)", "T1 sequence (whole entry)": "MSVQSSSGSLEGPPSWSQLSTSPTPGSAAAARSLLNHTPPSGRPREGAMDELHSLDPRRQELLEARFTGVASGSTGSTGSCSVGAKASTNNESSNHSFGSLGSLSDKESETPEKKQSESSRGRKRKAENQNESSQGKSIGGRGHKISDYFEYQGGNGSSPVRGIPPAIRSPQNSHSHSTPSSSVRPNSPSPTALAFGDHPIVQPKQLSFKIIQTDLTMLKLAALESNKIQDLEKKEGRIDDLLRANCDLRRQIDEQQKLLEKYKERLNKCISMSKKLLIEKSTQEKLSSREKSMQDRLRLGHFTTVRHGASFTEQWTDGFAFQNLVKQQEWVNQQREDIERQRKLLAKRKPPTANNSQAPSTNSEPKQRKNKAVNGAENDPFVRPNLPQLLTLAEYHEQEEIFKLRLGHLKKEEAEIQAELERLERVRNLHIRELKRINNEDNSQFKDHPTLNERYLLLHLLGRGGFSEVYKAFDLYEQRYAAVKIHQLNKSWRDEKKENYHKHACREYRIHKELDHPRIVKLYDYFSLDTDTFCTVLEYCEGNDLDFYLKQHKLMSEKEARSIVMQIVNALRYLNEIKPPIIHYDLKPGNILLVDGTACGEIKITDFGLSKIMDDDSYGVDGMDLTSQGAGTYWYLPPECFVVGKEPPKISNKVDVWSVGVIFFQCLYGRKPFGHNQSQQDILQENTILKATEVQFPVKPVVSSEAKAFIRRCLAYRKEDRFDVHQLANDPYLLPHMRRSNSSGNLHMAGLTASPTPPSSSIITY", "assay": "Inhibition of TLK1 in human HeLa cells lysate at 50 uM pre incubated for 15 mins followed by ADP acyl phosphate probe addition and measured after 10 mins by LC-MS/MS analysis relative to control", "assay_type": "subcellular", "settings": "time 25.0 min"}, "[9]": {"molecular_target": "MAP/microtubule affinity-regulating kinase 3 (Homo sapiens, UniProt P27448)", "sequence (P27448 whole entry, looked up)": "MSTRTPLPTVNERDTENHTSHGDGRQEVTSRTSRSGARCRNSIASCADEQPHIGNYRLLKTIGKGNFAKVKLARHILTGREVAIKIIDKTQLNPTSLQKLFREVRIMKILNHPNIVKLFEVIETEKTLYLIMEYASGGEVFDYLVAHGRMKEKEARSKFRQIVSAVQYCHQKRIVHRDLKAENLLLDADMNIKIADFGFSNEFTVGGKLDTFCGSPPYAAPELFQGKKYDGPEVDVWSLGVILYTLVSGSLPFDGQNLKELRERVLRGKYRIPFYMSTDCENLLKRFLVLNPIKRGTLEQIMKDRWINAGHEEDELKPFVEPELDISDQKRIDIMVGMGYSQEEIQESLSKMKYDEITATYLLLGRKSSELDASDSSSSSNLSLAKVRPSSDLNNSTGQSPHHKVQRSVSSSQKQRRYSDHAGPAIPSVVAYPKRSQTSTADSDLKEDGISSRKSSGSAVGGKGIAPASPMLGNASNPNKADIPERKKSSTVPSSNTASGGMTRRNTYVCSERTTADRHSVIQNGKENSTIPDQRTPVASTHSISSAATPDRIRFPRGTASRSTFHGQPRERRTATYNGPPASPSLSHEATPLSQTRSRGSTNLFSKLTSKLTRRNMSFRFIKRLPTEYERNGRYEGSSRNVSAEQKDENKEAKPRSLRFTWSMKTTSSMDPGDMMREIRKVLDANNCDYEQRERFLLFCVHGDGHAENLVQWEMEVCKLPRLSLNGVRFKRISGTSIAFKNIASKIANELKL", "assay": "Inhibition of MARK3 in human HeLa cells lysate at 10 uM pre incubated for 15 mins followed by ADP acyl phosphate probe addition and measured after 10 mins by LC-MS/MS analysis relative to control", "assay_type": "subcellular", "settings": "time 25.0 min"}, "[10]": {"molecular_target": "T2, Dual specificity mitogen-activated protein kinase kinase 3 (Homo sapiens) (UniProt P46734)", "T2 sequence (whole entry)": "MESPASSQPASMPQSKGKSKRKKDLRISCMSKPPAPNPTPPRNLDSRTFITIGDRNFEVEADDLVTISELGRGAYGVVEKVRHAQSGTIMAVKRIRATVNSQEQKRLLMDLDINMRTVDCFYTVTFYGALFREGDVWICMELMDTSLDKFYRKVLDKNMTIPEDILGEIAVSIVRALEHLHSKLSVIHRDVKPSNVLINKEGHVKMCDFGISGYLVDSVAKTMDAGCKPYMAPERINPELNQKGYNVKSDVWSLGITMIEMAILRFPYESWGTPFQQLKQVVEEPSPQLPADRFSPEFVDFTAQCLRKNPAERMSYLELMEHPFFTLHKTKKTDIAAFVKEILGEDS", "assay": "Inhibition of MAP2K3 in human HeLa cells lysate at 2 uM pre incubated for 15 mins followed by ADP acyl phosphate probe addition and measured after 10 mins by LC-MS/MS analysis relative to control", "assay_type": "subcellular", "settings": "time 25.0 min"}, "[11]": {"molecular_target": "Phosphatidylinositol 5-phosphate 4-kinase type-2 beta (Homo sapiens) (UniProt P78356)", "sequence (P78356 whole entry)": "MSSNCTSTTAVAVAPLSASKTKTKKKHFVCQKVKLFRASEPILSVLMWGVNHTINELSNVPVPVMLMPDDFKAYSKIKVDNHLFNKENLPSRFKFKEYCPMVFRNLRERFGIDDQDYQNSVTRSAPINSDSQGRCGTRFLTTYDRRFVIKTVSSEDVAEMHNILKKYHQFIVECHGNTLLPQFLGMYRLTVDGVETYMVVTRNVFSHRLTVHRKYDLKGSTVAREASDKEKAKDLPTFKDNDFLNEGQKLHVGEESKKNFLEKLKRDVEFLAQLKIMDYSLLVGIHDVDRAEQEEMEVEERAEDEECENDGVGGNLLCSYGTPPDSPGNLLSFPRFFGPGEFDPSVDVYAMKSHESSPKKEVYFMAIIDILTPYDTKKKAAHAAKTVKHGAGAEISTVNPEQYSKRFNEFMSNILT", "assay": "Inhibition of PIP5K2B in human HeLa cells lysate at 50 uM pre incubated for 15 mins followed by ATP acyl phosphate probe addition and measured after 10 mins by LC-MS/MS analysis relative to control", "assay_type": "subcellular", "settings": "time 25.0 min"}, "[12]": {"molecular_target": "Serine/threonine-protein kinase 38 (Homo sapiens, UniProt Q15208)", "assay": "Inhibition of NDR1 in human HeLa cells lysate at 50 uM pre incubated for 15 mins followed by ATP acyl phosphate probe addition and measured after 10 mins by LC-MS/MS analysis relative to control", "assay_type": "subcellular", "settings": "time 25.0 min"}, "[13]": {"molecular_target": "Tyrosine-protein kinase CSK (Homo sapiens, UniProt P41240)", "assay": "Inhibition of CSK in human HeLa cells lysate at 50 uM pre incubated for 15 mins followed by ATP acyl phosphate probe addition and measured after 10 mins by LC-MS/MS analysis relative to control", "assay_type": "subcellular", "settings": "time 25.0 min"}, "[14]": {"molecular_target": "Serine/threonine-protein kinase Nek1 (Homo sapiens) (UniProt Q96PY6)", "assay": "Inhibition of NEK1 in human HeLa cells lysate at 50 uM pre incubated for 15 mins followed by ATP acyl phosphate probe addition and measured after 10 mins by LC-MS/MS analysis relative to control", "assay_type": "subcellular", "settings": "time 25.0 min"}, "[15]": {"molecular_target": "Tyrosine-protein kinase ABL (Homo sapiens, UniProt P00519+P42684)", "sequence (P00519 whole entry, looked up)": "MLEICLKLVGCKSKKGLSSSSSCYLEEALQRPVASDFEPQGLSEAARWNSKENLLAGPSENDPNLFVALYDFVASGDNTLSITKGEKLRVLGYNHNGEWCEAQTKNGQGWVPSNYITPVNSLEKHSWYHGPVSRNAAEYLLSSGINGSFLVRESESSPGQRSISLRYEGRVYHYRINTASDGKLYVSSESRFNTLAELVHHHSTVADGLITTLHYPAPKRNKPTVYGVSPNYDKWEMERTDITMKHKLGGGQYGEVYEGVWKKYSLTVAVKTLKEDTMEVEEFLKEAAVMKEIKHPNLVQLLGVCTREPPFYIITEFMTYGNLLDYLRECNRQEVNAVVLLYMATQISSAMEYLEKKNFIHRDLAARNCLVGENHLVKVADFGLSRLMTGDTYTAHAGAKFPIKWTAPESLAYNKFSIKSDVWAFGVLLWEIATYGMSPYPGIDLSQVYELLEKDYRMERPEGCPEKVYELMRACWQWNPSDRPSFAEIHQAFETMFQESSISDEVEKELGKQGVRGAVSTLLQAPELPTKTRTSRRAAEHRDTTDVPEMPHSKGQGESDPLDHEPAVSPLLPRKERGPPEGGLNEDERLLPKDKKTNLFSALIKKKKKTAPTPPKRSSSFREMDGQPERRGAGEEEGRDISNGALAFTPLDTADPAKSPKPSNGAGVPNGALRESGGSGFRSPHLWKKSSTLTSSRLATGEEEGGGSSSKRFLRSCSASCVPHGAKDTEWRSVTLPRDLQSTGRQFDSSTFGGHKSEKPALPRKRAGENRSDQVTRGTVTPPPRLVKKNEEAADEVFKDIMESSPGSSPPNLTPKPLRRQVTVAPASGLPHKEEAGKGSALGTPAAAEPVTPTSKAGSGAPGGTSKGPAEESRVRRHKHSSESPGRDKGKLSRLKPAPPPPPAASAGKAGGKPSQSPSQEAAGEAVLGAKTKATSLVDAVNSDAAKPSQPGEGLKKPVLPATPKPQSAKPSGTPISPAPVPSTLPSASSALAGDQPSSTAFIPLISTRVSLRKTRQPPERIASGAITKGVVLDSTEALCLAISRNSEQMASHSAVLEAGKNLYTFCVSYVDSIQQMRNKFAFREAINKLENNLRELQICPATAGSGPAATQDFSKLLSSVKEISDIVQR", "sequence (P42684 whole entry, looked up)": "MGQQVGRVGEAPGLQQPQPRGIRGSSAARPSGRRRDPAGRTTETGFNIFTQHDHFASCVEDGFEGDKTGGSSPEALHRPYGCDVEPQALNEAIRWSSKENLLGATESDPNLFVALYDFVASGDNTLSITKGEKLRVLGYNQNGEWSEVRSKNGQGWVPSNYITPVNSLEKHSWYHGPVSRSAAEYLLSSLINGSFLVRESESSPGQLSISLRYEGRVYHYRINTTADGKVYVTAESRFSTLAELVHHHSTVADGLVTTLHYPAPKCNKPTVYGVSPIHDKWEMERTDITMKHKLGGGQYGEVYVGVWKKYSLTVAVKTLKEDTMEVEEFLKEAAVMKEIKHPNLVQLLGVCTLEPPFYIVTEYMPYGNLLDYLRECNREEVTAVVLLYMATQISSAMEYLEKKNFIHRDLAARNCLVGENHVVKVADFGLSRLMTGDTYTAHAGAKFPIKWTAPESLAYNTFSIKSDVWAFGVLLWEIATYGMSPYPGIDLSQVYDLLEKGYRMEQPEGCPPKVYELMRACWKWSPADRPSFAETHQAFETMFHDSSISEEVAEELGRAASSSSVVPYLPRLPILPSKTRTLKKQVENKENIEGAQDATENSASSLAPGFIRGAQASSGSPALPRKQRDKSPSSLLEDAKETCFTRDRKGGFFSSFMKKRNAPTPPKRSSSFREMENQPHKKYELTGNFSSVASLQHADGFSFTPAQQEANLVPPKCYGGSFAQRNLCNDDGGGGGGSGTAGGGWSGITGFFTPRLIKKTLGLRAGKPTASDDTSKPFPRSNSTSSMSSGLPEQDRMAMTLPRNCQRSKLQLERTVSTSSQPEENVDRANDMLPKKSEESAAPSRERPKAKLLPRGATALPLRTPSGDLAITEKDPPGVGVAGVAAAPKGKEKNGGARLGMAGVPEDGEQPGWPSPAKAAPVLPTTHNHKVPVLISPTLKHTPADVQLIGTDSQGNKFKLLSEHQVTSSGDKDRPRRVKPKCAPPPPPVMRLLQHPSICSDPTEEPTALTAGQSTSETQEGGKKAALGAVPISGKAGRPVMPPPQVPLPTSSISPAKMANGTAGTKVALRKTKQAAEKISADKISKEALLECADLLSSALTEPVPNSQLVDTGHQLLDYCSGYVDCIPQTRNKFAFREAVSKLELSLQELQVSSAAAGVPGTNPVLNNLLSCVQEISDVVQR", "assay": "Inhibition of ABL1/2 in human HeLa cells lysate at 10 uM pre incubated for 15 mins followed by ATP acyl phosphate probe addition and measured after 10 mins by LC-MS/MS analysis relative to control", "assay_type": "subcellular", "settings": "time 25.0 min", "method_in_brief": "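HeLa cell lysates (5 mg/mL total protein) were preincubated with inhibitor at 0, 0.8, 2, 10 or 50 μM for 15 min. ATP or ADP acylphosphate probe was then added (5 μM final) for 10 min, and reactions were stopped with urea. Up to four fragment ions per kinase probe-peptide were quantified by targeted MS. % inhibition was taken relative to untreated lysate. Run in duplicate.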"}, "[16]": {"tested_on": "Lewis lung carcinoma", "assay": "In vivo inhibition of […] in mouse LL2 cells allografted in C57Bl/6 mouse assessed as decrease in Grb2 phosphorylation level for 2 weeks by Western blot analysis", "assay_type": "functional, organism-based"}}, "note": "Activity calls are given as the source filed them. No cut-off for these calls is given here.", "data": [{"smiles": "CCOc1cc(N2CCC(O)CC2)ccc1Nc1ncc2c(n1)N(C)c1ccccc1C(=O)N2C", "values": [{"measurement": "IC50", "setting": "[1]", "result": "> 50", "unit": "µM"}, {"measurement": "IC50", "setting": "[2]", "result": "> 50", "unit": "µM"}, {"measurement": "IC50", "setting": "[3]", "result": "> 50", "unit": "µM"}, {"measurement": "IC50", "setting": "[4]", "result": "> 50", "unit": "µM"}, {"measurement": "IC50", "setting": "[5]", "result": "> 50", "unit": "µM"}, {"measurement": "IC50", "setting": "[6]", "result": "> 50", "unit": "µM"}, {"measurement": "inhibition", "setting": "[7]", "result": 6.8, "unit": "%"}, {"measurement": "inhibition", "setting": "[8]", "result": -4.5, "unit": "%"}, {"measurement": "inhibition", "setting": "[9]", "result": 4.8, "unit": "%"}, {"measurement": "inhibition", "setting": "[10]", "result": 7.5, "unit": "%"}, {"measurement": "inhibition", "setting": "[11]", "result": 6.9, "unit": "%"}, {"measurement": "inhibition", "setting": "[12]", "result": 5.3, "unit": "%"}, {"measurement": "inhibition", "setting": "[13]", "result": 0.9, "unit": "%"}, {"measurement": "inhibition", "setting": "[14]", "result": -3.8, "unit": "%"}, {"measurement": "inhibition", "setting": "[15]", "result": 1.7, "unit": "%"}, {"measurement": "inhibition", "setting": "[16]", "result": "Active"}]}]}
